Test results from ChEMBL document CHEMBL1275461, “Early bactericidal activity and pharmacokinetics of the diarylquinoline TMC207 in treatment of pulmonary tuberculosis” (Antimicrob Agents Chemother, 2008).

Experiments:
[1] = AUC (0 to 24 hrs) in pulmonary tuberculosis patient at 400 mg/kg, po once daily for 7 days by liquid chromatography-MS/MS analysis; format: ADME, organism-based; design: time < 24 hr, dose 400 mg/kg, route oral; settings: human, plasma
Method in brief: (§1)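 Treatment-naïve, sputum smear-positive patients, hospitalized, took the drug orally once daily under direct observation within 30 min after breakfast. On day 7, heparinized plasma was drawn predose and at 1, 2, 3, 4, 5, 6, 8, 12 and 24 h for parent drug and M2 metabolite. Levels were measured by validated LC-MS/MS, and AUC0-24 was calculated noncompartmentally by the linear trapezoidal rule.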

[2] = test system: Mycobacterium tuberculosis; experiment: Bactericidal activity against Mycobacterium tuberculosis in pulmonary tuberculosis patient assessed as reduction in sputum bacterial count at 25 mg/kg, po once daily measured after 7 days; format: functional
Method in brief: (§2)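 Hospitalized treatment-naïve smear-positive patients took oral doses once daily, observed, after breakfast. Sputum was pooled over 16 h overnight at baseline, after each of the 7 dosing days, and on the night after the first standard-therapy dose. Sputum was stirred, digested with dithiothreitol for 20 min at room temperature, and diluted 10-fold. Dilutions were plated in quadruplicate on selective 7H11 agar and counted after 3-4 weeks at 37°C at 20-200 colonies. The read-out was change in log10 CFU/ml from baseline, with a count of 0 set to log 0.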

[3] = AUC (0 to 24 hrs) in pulmonary tuberculosis patient at 25 mg/kg, po once daily for 7 days by liquid chromatography-MS/MS analysis; format: ADME, organism-based; design: time < 24 hr, dose 25 mg/kg, route oral; settings: human, plasma; method in brief: as §1
[4] = test system: Mycobacterium tuberculosis; experiment: Bactericidal activity against Mycobacterium tuberculosis in pulmonary tuberculosis patient assessed as reduction in sputum bacterial count at 400 […], po once daily measured after 1 day; format: functional; method in brief: as §2
Homo sapiens [5] = experiment: Toxicity in pulmonary tuberculosis patient assessed as diarrhea at 400 mg/kg, po once daily; format: organism-based; design: dose 400 mg/kg, route oral; settings: in vivo
[6] = test system: Mycobacterium tuberculosis; experiment: Bactericidal activity against Mycobacterium tuberculosis in pulmonary tuberculosis patient assessed as reduction in sputum bacterial count at 25 […], po once daily measured after 2 days; format: functional; method in brief: as §2
[7] = test system: Mycobacterium tuberculosis; experiment: Bactericidal activity against Mycobacterium tuberculosis in pulmonary tuberculosis patient assessed as reduction in sputum bacterial count at 400 mg/kg, po once daily measured after 3 days; format: functional; method in brief: as §2
[8] = Drug uptake in pulmonary tuberculosis patient at 400 mg/kg, po once daily for 7 days by liquid chromatography-MS/MS analysis; format: ADME, organism-based; design: dose 400 mg/kg, route oral; settings: human, in vivo, read-out: Drug uptake
Method in brief: (§3)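 Treatment-naïve smear-positive pulmonary TB patients, hospitalized; 7-day oral once-daily monotherapy, directly observed, within 30 min after breakfast. Heparinized plasma taken predose and 1, 2, 3, 4, 5, 6, 8, 12 and 24 h postdose on day 7, plus predose on days 5 and 6. Parent drug and N-monodesmethyl metabolite measured by validated LC-MS/MS. Noncompartmental parameters; AUC0-24 by linear trapezoidal rule.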

[9] = test system: Mycobacterium tuberculosis; experiment: Bactericidal activity against Mycobacterium tuberculosis in pulmonary tuberculosis patient assessed as reduction in sputum bacterial count at 100 […], po once daily measured on day 8 after starting standard TB therapy; format: functional; method in brief: as §2
[10] = test system: Mycobacterium tuberculosis; experiment: Bactericidal activity against Mycobacterium tuberculosis in pulmonary tuberculosis patient assessed as reduction in sputum bacterial count at 100 […], po once daily measured after 2 days; format: functional; method in brief: as §2
[11] = test system: Mycobacterium tuberculosis; experiment: Bactericidal activity against Mycobacterium tuberculosis in pulmonary tuberculosis patient assessed as reduction in sputum bacterial count at 400 mg/kg, po once daily measured after 5 days; format: functional; method in brief: as §2
Homo sapiens [12] = experiment: Toxicity in pulmonary tuberculosis patient assessed as rash at 100 […], po once daily; format: organism-based; design: dose 100 mg/kg, route oral; settings: in vivo
Homo sapiens [13] = experiment: Steady-state plasma concentration in pulmonary tuberculosis patient at 400 mg/kg, po once daily for 7 days by liquid chromatography-MS/MS analysis; format: ADME, organism-based; design: dose 400 mg/kg, route oral; settings: in vivo, 168 h; method in brief: as §3
[14] = test system: Mycobacterium tuberculosis; experiment: Bactericidal activity against Mycobacterium tuberculosis in pulmonary tuberculosis patient assessed as reduction in sputum bacterial count at 100 […], po once daily measured after 7 days; format: functional; method in brief: as §2
Homo sapiens [15] = experiment: Toxicity in pulmonary tuberculosis patient assessed as hemoptysis at 400 mg/kg, po once daily; format: organism-based; design: dose 400 mg/kg, route oral; settings: in vivo
[16] = Cmax in pulmonary tuberculosis patient at 100 […], po once daily for 7 days by liquid chromatography-MS/MS analysis; format: ADME, organism-based; design: dose 100 mg/kg, route oral; settings: human, in vivo; method in brief: as §3
[17] = Drug uptake in pulmonary tuberculosis patient at 25 mg/kg, po once daily for 7 days by liquid chromatography-MS/MS analysis; format: ADME, organism-based; design: dose 25 mg/kg, route oral; settings: human, in vivo, read-out: Drug uptake; method in brief: as §3
[18] = test system: Mycobacterium tuberculosis; experiment: Bactericidal activity against Mycobacterium tuberculosis in pulmonary tuberculosis patient assessed as reduction in sputum bacterial count at 400 mg/kg, po once daily measured on day 8 after starting standard TB therapy; format: functional; method in brief: as §2
[19] = test system: Mycobacterium tuberculosis; experiment: Bactericidal activity against Mycobacterium tuberculosis in pulmonary tuberculosis patient assessed as reduction in sputum bacterial count at 25 […], po once daily measured after 4 days; format: functional; method in brief: as §2
[20] = test system: Mycobacterium tuberculosis; experiment: Bactericidal activity against Mycobacterium tuberculosis in pulmonary tuberculosis patient assessed as reduction in sputum bacterial count at 100 […], po once daily measured after 3 days; format: functional; method in brief: as §2
[21] = Tmax in pulmonary tuberculosis patient at 400 mg/kg, po once daily for 7 days by liquid chromatography-MS/MS analysis; format: ADME, organism-based; design: dose 400 mg/kg, route oral; settings: human, in vivo; method in brief: as §3
Homo sapiens [22] = experiment: Steady-state plasma concentration in pulmonary tuberculosis patient at 100 […], po once daily for 7 days by liquid chromatography-MS/MS analysis; format: ADME, organism-based; design: dose 100 mg/kg, route oral; settings: in vivo, 168 h; method in brief: as §3
[23] = test system: Mycobacterium tuberculosis; experiment: Bactericidal activity against Mycobacterium tuberculosis in pulmonary tuberculosis patient assessed as reduction in sputum bacterial count at 100 […], po once daily measured after 5 days; format: functional; method in brief: as §2

## COc1nc2ccc(Br)cc2cc1[C@@H](c1ccccc1)[C@@](O)(CCN(C)C)c1cccc2ccccc12 [BEDAQUILINE]
[1]
  AUC at 24 h: 64800 ng·h/mL
[2]
  log10CFU/ml: -0.04
[3]
  AUC at 24 h: 3970 ng·h/mL
[4]
  log10CFU/ml: -0.07
Homo sapiens [5]
  Activity: 7%
[6]
  log10CFU/ml: 0.02
[7]
  log10CFU/ml: -0.31
[8]
  concentration at 168 h: 1530 ng/mL
[9]
  log10CFU/ml: -0.71
[10]
  log10CFU/ml: -0.2
[11]
  log10CFU/ml: -0.45
Homo sapiens [12]
  Activity: 7%
Homo sapiens [13]
  Css: 2696 ng/mL
[14]
  log10CFU/ml: -0.26
Homo sapiens [15]
  Activity: 21.4%
[16]
  Cmax: 1210 ng/mL
[17]
  concentration at 168 h: 104 ng/mL
[18]
  log10CFU/ml: -1.14
[19]
  log10CFU/ml: -0.22
[20]
  log10CFU/ml: -0.37
[21]
  Tmax: 4 h
Homo sapiens [22]
  Css: 667.7 ng/mL
[23]
  log10CFU/ml: -0.13
